Experiments:
[1] = target: DNA-directed RNA polymerase subunit beta (Escherichia coli O127:H6 (strain E2348/69 / EPEC), UniProt B7UPE2, D516V); experiment: Inhibition of rifamycin-resistant Escherichia coli RNA polymerase D516V mutant after 10 mins by rolling circle transcription assay in presence of DNA nanocircle template NC45
[2] = target: DNA-directed RNA polymerase subunit beta (Escherichia coli O127:H6 (strain E2348/69 / EPEC), UniProt B7UPE2, H526Y); experiment: Inhibition of rifamycin-resistant Escherichia coli RNA polymerase H526Y mutant after 10 mins by rolling circle transcription assay in presence of DNA nanocircle template NC45
Chain of DNA-directed RNA polymerase subunit beta (Escherichia coli O127:H6 (strain E2348/69 / EPEC), UniProt B7UPE2, H526Y) (B7UPE2 whole entry H526Y): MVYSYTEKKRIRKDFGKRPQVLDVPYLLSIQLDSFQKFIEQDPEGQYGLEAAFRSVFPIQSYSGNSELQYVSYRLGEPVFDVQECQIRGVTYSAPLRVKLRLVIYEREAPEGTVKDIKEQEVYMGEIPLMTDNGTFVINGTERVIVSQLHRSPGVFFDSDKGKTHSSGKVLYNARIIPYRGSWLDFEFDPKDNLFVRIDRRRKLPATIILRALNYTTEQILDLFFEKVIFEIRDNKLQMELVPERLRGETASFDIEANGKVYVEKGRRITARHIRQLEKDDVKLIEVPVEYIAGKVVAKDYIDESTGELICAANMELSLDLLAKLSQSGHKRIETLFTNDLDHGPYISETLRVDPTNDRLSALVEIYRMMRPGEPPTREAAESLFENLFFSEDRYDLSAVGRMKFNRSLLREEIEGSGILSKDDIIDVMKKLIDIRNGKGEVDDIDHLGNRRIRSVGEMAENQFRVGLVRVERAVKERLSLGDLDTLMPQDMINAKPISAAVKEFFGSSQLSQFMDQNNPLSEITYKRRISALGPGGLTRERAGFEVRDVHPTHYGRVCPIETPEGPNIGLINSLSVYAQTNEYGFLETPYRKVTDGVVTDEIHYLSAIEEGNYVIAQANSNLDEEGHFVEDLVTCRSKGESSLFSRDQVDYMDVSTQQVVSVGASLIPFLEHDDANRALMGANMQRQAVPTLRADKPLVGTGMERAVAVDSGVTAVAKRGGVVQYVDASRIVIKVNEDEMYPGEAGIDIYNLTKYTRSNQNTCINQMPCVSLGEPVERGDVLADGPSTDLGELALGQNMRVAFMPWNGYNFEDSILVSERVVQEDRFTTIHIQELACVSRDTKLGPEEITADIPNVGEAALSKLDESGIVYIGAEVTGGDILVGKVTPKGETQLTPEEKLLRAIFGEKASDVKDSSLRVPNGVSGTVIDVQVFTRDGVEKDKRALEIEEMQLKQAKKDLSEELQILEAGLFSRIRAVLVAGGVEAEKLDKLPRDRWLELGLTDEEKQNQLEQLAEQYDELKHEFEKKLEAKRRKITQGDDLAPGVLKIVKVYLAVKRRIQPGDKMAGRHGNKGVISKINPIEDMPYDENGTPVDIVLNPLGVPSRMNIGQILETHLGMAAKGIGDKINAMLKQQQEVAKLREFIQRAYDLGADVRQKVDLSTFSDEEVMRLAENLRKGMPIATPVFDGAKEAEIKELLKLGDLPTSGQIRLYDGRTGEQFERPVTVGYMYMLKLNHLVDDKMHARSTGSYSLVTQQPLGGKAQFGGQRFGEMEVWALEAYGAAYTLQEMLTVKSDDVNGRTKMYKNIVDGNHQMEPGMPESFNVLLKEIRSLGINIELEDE

[3] = Inhibition of wild type Escherichia coli RNA polymerase after 10 mins by rolling circle transcription assay in presence of DNA nanocircle template NC45
How it was run: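 Wild-type core enzyme (10 nM final), Ni-NTA purified, with compound at 1.56-100 or 3.12-200 nM, held 10 min at 37 °C in Tris-HCl pH 8.0 buffer with KCl, MgCl2, Triton X-100, DTT and RNase inhibitor. Transcription on 80 nM NC45 circle was started with NTPs (500 µM each). Each compound run in duplicate; IC50 by nonlinear four-parameter logistic regression.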

[4] = Inhibition of wild type Mycobacterium tuberculosis RNA polymerase after 10 mins by rolling circle transcription assay in presence of DNA nanocircle template NC45

Chain of DNA-directed RNA polymerase subunit beta (Escherichia coli O127:H6 (strain E2348/69 / EPEC), UniProt B7UPE2, D516V) (B7UPE2 whole entry D516V): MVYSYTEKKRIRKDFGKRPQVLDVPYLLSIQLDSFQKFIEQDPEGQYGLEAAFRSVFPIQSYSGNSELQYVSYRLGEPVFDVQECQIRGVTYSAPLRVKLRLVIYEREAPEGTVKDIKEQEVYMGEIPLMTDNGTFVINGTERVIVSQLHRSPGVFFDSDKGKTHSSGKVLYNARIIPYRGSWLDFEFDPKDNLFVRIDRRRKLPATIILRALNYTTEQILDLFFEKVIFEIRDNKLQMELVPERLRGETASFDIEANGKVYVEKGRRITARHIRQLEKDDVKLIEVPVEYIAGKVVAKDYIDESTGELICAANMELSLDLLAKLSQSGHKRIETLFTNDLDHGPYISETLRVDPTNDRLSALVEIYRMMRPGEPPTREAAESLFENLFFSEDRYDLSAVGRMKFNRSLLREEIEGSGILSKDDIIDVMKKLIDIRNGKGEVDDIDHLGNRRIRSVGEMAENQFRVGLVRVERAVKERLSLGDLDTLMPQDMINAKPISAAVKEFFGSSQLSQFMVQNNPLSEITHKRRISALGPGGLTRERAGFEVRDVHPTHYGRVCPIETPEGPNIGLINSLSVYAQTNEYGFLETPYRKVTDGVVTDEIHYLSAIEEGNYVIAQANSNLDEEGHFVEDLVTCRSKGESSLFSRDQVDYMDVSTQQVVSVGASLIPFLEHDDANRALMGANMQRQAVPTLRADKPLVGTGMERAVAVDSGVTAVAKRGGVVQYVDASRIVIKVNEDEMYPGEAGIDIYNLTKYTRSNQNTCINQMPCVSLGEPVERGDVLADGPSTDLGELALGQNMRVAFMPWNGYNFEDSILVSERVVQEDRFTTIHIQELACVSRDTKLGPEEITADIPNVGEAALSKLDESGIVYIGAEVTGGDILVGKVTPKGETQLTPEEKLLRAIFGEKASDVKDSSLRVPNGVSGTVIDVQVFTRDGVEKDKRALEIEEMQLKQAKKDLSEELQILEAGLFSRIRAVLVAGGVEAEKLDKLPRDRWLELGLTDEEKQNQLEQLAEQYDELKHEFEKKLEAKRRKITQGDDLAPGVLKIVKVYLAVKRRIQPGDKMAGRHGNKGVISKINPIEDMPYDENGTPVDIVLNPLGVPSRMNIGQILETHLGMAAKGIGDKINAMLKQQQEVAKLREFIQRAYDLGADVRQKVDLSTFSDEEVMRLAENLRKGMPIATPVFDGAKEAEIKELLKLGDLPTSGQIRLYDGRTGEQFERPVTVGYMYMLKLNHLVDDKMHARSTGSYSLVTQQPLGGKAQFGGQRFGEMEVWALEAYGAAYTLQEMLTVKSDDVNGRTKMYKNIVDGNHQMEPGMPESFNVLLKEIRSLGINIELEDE

| Compound | IC50 [1] [µM] | IC50 [2] [µM] | IC50 [3] [µM] | IC50 [4] [µM] |
| --- | --- | --- | --- | --- |
| CCN(CC)CCOc1cccc2oc3c4c(=O)c5c(O)c(C)c6c(c5c-3nc12)C(=O)[C@@](C)(O/C=C/[C@H](OC)[C@@H](C)[C@@H](OC(C)=O)[C@H](C)[C@H](O)[C@H](C)[C@@H](O)[C@@H](C)/C=C/C=C(/C)C(=O)N4)O6 | 35 | 1150 | 0.057 | – |
| CO[C@H]1/C=C/O[C@@]2(C)Oc3c(C)c(O)c4c(=O)c(c5oc6cccc(OCCCCN7CCN(CCn8ccnc8)CC7)c6nc-5c4c3C2=O)NC(=O)/C(C)=C\C=C\[C@H](C)[C@H](O)[C@@H](C)[C@@H](O)[C@@H](C)[C@H](OC(C)=O)[C@@H]1C | 2 | ≥ 2000 | 0.024 | – |
| CO[C@H]1/C=C/O[C@@]2(C)Oc3c(C)c(O)c4c(=O)c(c5oc6cccc(OCCCCN7CCN(C(=O)Cn8ccnc8)CC7)c6nc-5c4c3C2=O)NC(=O)/C(C)=C\C=C\[C@H](C)[C@H](O)[C@@H](C)[C@@H](O)[C@@H](C)[C@H](OC(C)=O)[C@@H]1C | 41 | 1580 | 0.021 | – |
| CO[C@H]1/C=C/O[C@@]2(C)Oc3c(C)c(O)c4c(=O)c(c5oc6cc(N7CCN(CC(C)C)CC7)cc(O)c6nc-5c4c3C2=O)NC(=O)/C(C)=C\C=C\[C@H](C)[C@H](O)[C@@H](C)[C@@H](O)[C@@H](C)[C@H](OC(C)=O)[C@@H]1C [RIFALAZIL] | 204 | 299 | < 0.01 | – |
| CO[C@H]1/C=C/O[C@@]2(C)Oc3c(C)c(O)c4c(O)c(c(/C=N/N5CCN(C)CC5)c(O)c4c3C2=O)NC(=O)/C(C)=C\C=C\[C@H](C)[C@H](O)[C@@H](C)[C@@H](O)[C@@H](C)[C@H](OC(C)=O)[C@@H]1C [RIFAMPIN] | 233 | 1130 | 0.012 | 0.017 |

— ChEMBL document CHEMBL2380284, “X-ray crystal structures of the Escherichia coli RNA polymerase in complex with benzoxazinorifamycins” (J Med Chem, 2013)
